Values after ≈ are worked out from the molar mass of the structure shown. Active and inactive are the calls of the source. The rule behind the calls is not given here. Starred links: 1 amine or outer side, 2 acyl side, 3 side chain; linkers in the order of their positions; H or OH if unused. Positions of bridges follow the written chain, without caps; N, C: chain ends. Non-standard residues stand in square brackets, D forms with d. Residues, ends and D or L forms follow the SMILES beside them. *: point of attachment. hTyr(3S-OH,4S-OH,3'-OSO3H) = N[C@H](C(=O)O)[C@H](O)[C@@H](O)c1ccc(O)c(OS(=O)(=O)O)c1; Orn(4R-OH,5R-OH) = O=C([C@H](C[C@@H](O)[C@@H](O)N[*:3])N[*:1])[*:2]; Pro(3S-OH,4S-Me) = C[C@H]1CN[C@H](C(=O)O)[C@H]1O; X1 = CCCCCOc1ccc(-c2cc(-c3ccc(C(=O)*)cc3)no2)cc1; Gln(3R-OH) = NC(=O)C[C@@H](O)[C@H](N)C(=O)O; Hyp = O=C(O)[C@@H]1C[C@@H](O)CN1

Experiment [1] concerns Nakaseomyces glabratus. Briefly: Antimicrobial activity against Candida glabrata TG162 containing calcineurin deltacnb1 mutant by colorimetric microdilution method. It counts as functional. The procedure, abridged: (§1)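 MIC by commercially prepared colorimetric broth microdilution panel; agents tested were fluconazole, miconazole, itraconazole, voriconazole and amphotericin B.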

The test system of experiment [2] is Nakaseomyces glabratus. Briefly: Antimicrobial activity against calcineurin deltacnb1 mutant containing Candida glabrata TG163 complemented with CNB1 gene by colorimetric microdilution method. It counts as functional. The method in brief:
as §1

Experiment [3] has as its system Nakaseomyces glabratus. Description: Fungistatic activity against calcineurin deltacnb1 mutant containing Candida glabrata TG163 complemented with CNB1 gene assessed as reduction in […] cell viability by time kill study. It counts as functional, organism-based. The procedure, abridged: (§2)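 Time-kill: log-phase cells at 5 × 10^5 CFU/ml in minimal medium with agitation, with or without fluconazole at several concentrations. Total cells counted by hemocytometer, viable cells by plating dilutions on YPD. Read-out is percent viability; mean and SD of three independent experiments.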

Experiment [4] concerns Nakaseomyces glabratus. Description: Fungistatic activity against wild type Candida glabrata TG11 assessed as reduction in […] cell viability by time kill study. Type of experiment: functional, organism-based. The procedure, abridged:
as §2

In experiment [5] the test system is Nakaseomyces glabratus. Description: Antimicrobial activity against deltacrz1 mutant containing Candida glabrata TG173 complemented with CRZ1 gene by colorimetric microdilution method. Type of experiment: functional. The method in brief:
as §1

The subject of experiment [6] is Nakaseomyces glabratus. Briefly: Antimicrobial activity against Candida glabrata TG172 containing deltacrz1 mutant assessed as reduction in […] cell viability by time kill study. Type of experiment: functional, organism-based. The procedure, abridged:
as §2

Experiment [7] concerns Nakaseomyces glabratus. Briefly: Fungicidal activity against Candida glabrata TG162 containing calcineurin deltacnb1 mutant assessed as reduction in […] cell viability by time kill study. It counts as functional, organism-based. The method in brief:
as §2

Experiment [8] deals with Nakaseomyces glabratus. Description: Antimicrobial activity against wild type Candida glabrata TG11 by colorimetric microdilution method. It counts as functional. The method in brief: as §1
In experiment [9] the test system is Nakaseomyces glabratus. Description: Antimicrobial activity against Candida glabrata TG172 containing deltacrz1 mutant by colorimetric microdilution method. Type of experiment: functional. The procedure, abridged:
as §1

Experiment [10] relates to Nakaseomyces glabratus. Briefly: Antimicrobial activity against deltacrz1 mutant containing Candida glabrata TG173 complemented with CRZ1 gene assessed as reduction in […] cell viability by time kill study. It counts as functional, organism-based. The method in brief: as §2
For experiment [11], the system named is Nakaseomyces glabratus. Briefly: Antimicrobial activity against Candida glabrata TG172 containing deltacrz1 mutant at 0.8 mg/ml after 48 hrs. Type of experiment: functional, organism-based. The method in brief:
(§3)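 Spot assay: serial 10-fold dilutions of log-phase cells spotted on minimal-medium plates containing micafungin, Congo red or calcofluor white. Plates incubated 48 h at 30°C; each test repeated at least three times.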

Experiment [12] deals with Nakaseomyces glabratus. Description: Antimicrobial activity against Candida glabrata TG162 containing calcineurin deltacnb1 mutant at 0.8 mg/ml after 48 hrs. Type of experiment: functional, organism-based. The procedure, abridged: as §3
Experiment [13] relates to Nakaseomyces glabratus. Description: Fungicidal activity against Candida glabrata TG172 containing deltacrz1 mutant at 0.03 ug/ml after 24 hrs by colorimetric microdilution method. It counts as functional, organism-based. The procedure, abridged:
(§4)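 Log-phase cells at 2.5 × 10^3 CFU/ml in minimal medium, with or without micafungin (dissolved in distilled water). OD600 read after 24 h. Percent absorbance at 0.03 μg/ml relative to drug-free culture; mean and SD of three independent experiments.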

In experiment [14] the test system is Nakaseomyces glabratus. Description: Fungicidal activity against Candida glabrata TG162 containing calcineurin deltacnb1 mutant at 0.03 ug/ml after 24 hrs by colorimetric microdilution method. It counts as functional, organism-based. The procedure, abridged:
as §4

The test system of experiment [15] is Nakaseomyces glabratus. Briefly: Fungistatic activity against wild type Candida glabrata TG11 at 0.03 ug/ml after 24 hrs by colorimetric microdilution method. It counts as functional, organism-based.
For experiment [16], the system named is Nakaseomyces glabratus. Briefly: Fungicidal activity against deltacrz1 mutant containing Candida glabrata TG173 complemented with CRZ1 gene at 0.03 ug/ml after 24 hrs by colorimetric microdilution method. Type of experiment: functional, organism-based. The method in brief:
as §4

The subject of experiment [17] is Nakaseomyces glabratus. Briefly: Fungicidal activity against calcineurin deltacnb1 mutant containing Candida glabrata TG163 complemented with CNB1 gene at 0.03 ug/ml after 24 hrs by colorimetric microdilution method. It counts as functional, organism-based. The method in brief: as §4
Experiment [18] concerns Nakaseomyces glabratus. Briefly: Antimicrobial activity against Candida glabrata TG162 containing calcineurin deltacnb1 mutant at 1 mg/ml after 48 hrs. Type of experiment: functional, organism-based. The procedure, abridged: as §3
For experiment [19], the system named is Nakaseomyces glabratus. Description: Antimicrobial activity against Candida glabrata TG172 containing deltacrz1 mutant at 1 mg/ml after 48 hrs. It counts as functional, organism-based. The procedure, abridged: as §3

On to `OC(Cn1cncn1)(Cn1cncn1)c1ccc(F)cc1F` [FLUCONAZOLE], for which the MIC in the experiment with Nakaseomyces glabratus [1] turned out to be 4 µg/mL (≈ 13.1 µM); in the experiment with Nakaseomyces glabratus [2] it was 16 µg/mL (≈ 52.2 µM); in the experiment on Nakaseomyces glabratus [5], 16 µg/mL (≈ 52.2 µM); in the experiment with Nakaseomyces glabratus [8], 16 µg/mL (≈ 52.2 µM); in the experiment with Nakaseomyces glabratus [9] it was 32 µg/mL (≈ 104 µM). Further, the “growth inhibition (GI)” value with Nakaseomyces glabratus [3], in the experiment with Nakaseomyces glabratus [4] and in the experiment on Nakaseomyces glabratus [7] was “Active” each time. Moreover, the “growth inhibition (GI)” value in the experiment on Nakaseomyces glabratus [6] and in the experiment on Nakaseomyces glabratus [10] was “inactive” in each case.
In the case of `Clc1ccc(COC(Cn2ccnc2)c2ccc(Cl)cc2Cl)c(Cl)c1` (centres undefined) [MICONAZOLE], the MIC in the experiment with Nakaseomyces glabratus [1] worked out at 0.125 µg/mL (≈ 0.3 µM); in the experiment on Nakaseomyces glabratus [2], 0.5 µg/mL (≈ 1.2 µM); in the experiment with Nakaseomyces glabratus [5] it was 0.5 µg/mL (≈ 1.2 µM); with Nakaseomyces glabratus [8], 0.5 µg/mL (≈ 1.2 µM); in the experiment on Nakaseomyces glabratus [9] it was 1 µg/mL (≈ 2.4 µM).
For `CCC(C)n1ncn(-c2ccc(N3CCN(c4ccc(OCC5COC(Cn6cncn6)(c6ccc(Cl)cc6Cl)O5)cc4)CC3)cc2)c1=O` (centres undefined) [ITRACONAZOLE], the MIC with Nakaseomyces glabratus [1] amounted to 0.5 µg/mL (≈ 0.709 µM); in the experiment with Nakaseomyces glabratus [2] it was 2 µg/mL (≈ 2.83 µM); in the experiment on Nakaseomyces glabratus [5], 1 µg/mL (≈ 1.42 µM); in the experiment with Nakaseomyces glabratus [8] it was 2 µg/mL (≈ 2.83 µM); with Nakaseomyces glabratus [9], 1 µg/mL (≈ 1.42 µM).
As to `C[C@@H]1[C@H](O)[C@@H](C)/C=C/C=C/C=C/C=C/C=C/C=C/C=C/[C@H](O[C@@H]2O[C@H](C)[C@@H](O)[C@H](N)[C@@H]2O)C[C@@H]2O[C@](O)(C[C@@H](O)C[C@@H](O)[C@H](O)CC[C@@H](O)C[C@@H](O)CC(=O)O[C@H]1C)C[C@H](O)[C@H]2C(=O)O` [AMPHOTERICIN B], the MIC with Nakaseomyces glabratus [1], with Nakaseomyces glabratus [2], against Nakaseomyces glabratus [5], against Nakaseomyces glabratus [8] and in the experiment on Nakaseomyces glabratus [9] was 0.5 µg/mL (≈ 0.541 µM) throughout.
For `O=S(=O)(O)c1cc(Nc2nc(Nc3ccccc3)nc(N(CCO)CCO)n2)ccc1/C=C/c1ccc(Nc2nc(Nc3ccccc3)nc(N(CCO)CCO)n2)cc1S(=O)(=O)O`, the “growth inhibition (GI)” value with Nakaseomyces glabratus [11] was “inactive”. Also, the “growth inhibition (GI)” value with Nakaseomyces glabratus [12] is “Active”.
Consider `CCCCCOc1ccc(-c2cc(-c3ccc(C(=O)N[C@H]4C[C@@H](O)[C@@H](O)NC(=O)[C@@H]5[C@@H](O)[C@@H](C)CN5C(=O)[C@H]([C@H](O)CC(N)=O)NC(=O)[C@H]([C@H](O)[C@@H](O)c5ccc(O)c(OS(=O)(=O)O)c5)NC(=O)[C@@H]5C[C@@H](O)CN5C(=O)[C@H]([C@@H](C)O)NC4=O)cc3)no2)cc1` (X1-[Orn(4R-OH,5R-OH)]T[Hyp][hTyr(3S-OH,4S-OH,3'-OSO3H)][Gln(3R-OH)][Pro(3S-OH,4S-Me)]; lactam 1-C), for which the “growth inhibition (GI)” value in the experiment on Nakaseomyces glabratus [13], in the experiment with Nakaseomyces glabratus [14] and with Nakaseomyces glabratus [15] was “Active” in each case. Besides, the “growth inhibition (GI)” value in the experiment with Nakaseomyces glabratus [16] and with Nakaseomyces glabratus [17] was “inactive” throughout.
Turning to `Nc1c(/N=N/c2ccc(-c3ccc(/N=N/c4cc(S(=O)(=O)O)c5ccccc5c4N)cc3)cc2)cc(S(=O)(=O)O)c2ccccc12`, the “growth inhibition (GI)” value with Nakaseomyces glabratus [18] and in the experiment on Nakaseomyces glabratus [19] was “Active” throughout.
Turning to `C[C@@H](c1ncncc1F)[C@](O)(Cn1cncn1)c1ccc(F)cc1F` [VORICONAZOLE], the MIC with Nakaseomyces glabratus [1] was 0.125 µg/mL (≈ 0.358 µM); in the experiment with Nakaseomyces glabratus [2] it was 0.25 µg/mL (≈ 0.716 µM); against Nakaseomyces glabratus [5], 0.25 µg/mL (≈ 0.716 µM); against Nakaseomyces glabratus [8], 0.25 µg/mL (≈ 0.716 µM); with Nakaseomyces glabratus [9], 0.5 µg/mL (≈ 1.43 µM).

The values are drawn from ChEMBL document CHEMBL1255408, “Roles of calcineurin and Crz1 in antifungal susceptibility and virulence of Candida glabrata” (2010).
